Test results as given in ChEMBL document CHEMBL4043064, “Pharmacophore-Based Repositioning of Approved Drugs as Novel Staphylococcus aureus NorA Efflux Pump Inhibitors” (J Med Chem, 2017).
pIC50: −log10 of the molar value. The source made the active and inactive calls. The calls are words filed in the database; no cut-off is given here.

Legend:
[1] = biological target: T1, Quinolone resistance protein NorA (Staphylococcus aureus) (UniProt P0A0J7); experiment: Inhibition of NorA in Staphylococcus aureus SA1199B harboring GrlA A116E mutant assessed as inhibition of ethidium bromide efflux at 50 uM measured after 5 mins by fluorometric method relative to control
T1 sequence (whole entry): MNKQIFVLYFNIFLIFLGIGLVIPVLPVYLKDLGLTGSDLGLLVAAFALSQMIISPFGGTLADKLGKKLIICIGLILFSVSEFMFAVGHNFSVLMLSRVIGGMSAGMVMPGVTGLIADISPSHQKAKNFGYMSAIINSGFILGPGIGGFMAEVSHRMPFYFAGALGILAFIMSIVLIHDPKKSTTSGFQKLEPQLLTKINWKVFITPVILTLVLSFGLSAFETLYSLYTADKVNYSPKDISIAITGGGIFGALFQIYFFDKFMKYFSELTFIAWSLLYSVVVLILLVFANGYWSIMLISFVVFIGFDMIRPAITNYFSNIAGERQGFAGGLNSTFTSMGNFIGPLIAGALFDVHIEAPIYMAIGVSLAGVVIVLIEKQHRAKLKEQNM
Method in brief: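 S. aureus SA-1199B; test compounds at 50 µM. EtBr loss was measured fluorometrically in their presence and compared with their absence to give percentage reduction in efflux.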

[2] = biological target: Quinolone resistance protein NorA (Staphylococcus aureus, UniProt P0A0J7, A116E); experiment: Inhibition of NorA in Staphylococcus aureus SA1199B harboring GrlA A116E mutant assessed as inhibition of ethidium bromide efflux after 5 mins by fluorometric method
Method in brief: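 S. aureus SA-1199B; EtBr loss measured fluorometrically, with compound present versus absent, giving percentage reduction in efflux. Increasing inhibitor concentrations were tested, and IC50 was read by inspecting the dose-response plots.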

[3] = biological target: T1, Quinolone resistance protein NorA (Staphylococcus aureus); experiment: Inhibition of Staphylococcus aureus SAK2378 norA assessed as potentiation of CPX-induced antimicrobial activity up to 100 ug/ml by checkerboard assay
Method in brief: (§1)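 Checkerboard microdilution of compound against CPX, with MICs set by CLSI microdilution. Applies to S. aureus SA-1199B and SA-K2378. Compound alone was tested up to 100 µg/mL. The read-out is fold reduction of the CPX MIC.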

[4] = biological target: T1, Quinolone resistance protein NorA (Staphylococcus aureus); experiment: Inhibition of NorA in Staphylococcus aureus SA1199B harboring GrlA A116E mutant assessed as potentiation of CPX-induced antimicrobial activity up to 100 ug/ml by checkerboard assay; method in brief: as §1

| SMILES | inhibition [1] [%] | pIC50 [2] | inhibition [3] | inhibition [4] |
| --- | --- | --- | --- | --- |
| CCCc1nn(C)c2c(=O)[nH]c(-c3cc(S(=O)(=O)N4CCN(C)CC4)ccc3OCC)nc12 | 22.9 |  |  |  |
| COc1cc2ncnc(Nc3ccc(F)c(Cl)c3)c2cc1OCCCN1CCOCC1 [GEFITINIB] | 94.2 | 5.01 |  |  |
| CCOC(=O)Nc1ccc2c(c1)N(C(=O)CCN1CCOCC1)c1ccccc1S2 | 23.7 |  |  |  |
| COC(=O)[C@H]1[C@H]2C[C@@H]3c4[nH]c5cc(OC)ccc5c4CCN3C[C@H]2C[C@@H](OC(=O)c2cc(OC)c(OC)c(OC)c2)[C@@H]1OC |  |  | Active | Active |
| COC(=O)C1=C(C)NC(C)=C(C(=O)OCCN(C)Cc2ccccc2)C1c1cccc([N+](=O)[O-])c1 (centres undefined) [NICARDIPINE] | 77.1 | 4.64 |  |  |
| CCN(CCCCOC(=O)c1ccc(OC)c(OC)c1)C(C)Cc1ccc(OC)cc1 (centres undefined) | 45.2 |  |  |  |
| Cc1ccc(-n2nc(C(C)(C)C)cc2NC(=O)Nc2ccc(OCCN3CCOCC3)c3ccccc23)cc1 | 47 |  |  |  |
| CCCOc1ccc(-c2cc(OCCN(CC)CC)c3ccccc3n2)cc1 |  |  | Active | Active |
| Cc1nc(Nc2ncc(C(=O)Nc3c(C)cccc3Cl)s2)cc(N2CCN(CCO)CC2)n1 [DASATINIB] | 95.8 | 4.94 |  |  |
